Measurements from different studies.
Compare with care: the assays were run in different laboratories. pEC50, pKd, pKi: −log10 of the molar value.
OPRM1: Mu-type opioid receptor (OPRM1, Homo sapiens, UniProt P35372)
CYP2A6: Cytochrome P450 2A6 (CYP2A6, Homo sapiens, UniProt P11509)
Slc6a4: Sodium-dependent serotonin transporter (Slc6a4, Rattus norvegicus, UniProt P31652)

| Structure (SMILES) | target | assay | test system | setting | quantity | value |
| --- | --- | --- | --- | --- | --- | --- |
| OC[C@@]12C[C@@H]1[C@@H](n1cnc3c(NC(C4CCCC4)C4CCCC4)nc(Cl)nc31)[C@H](O)[C@@H]2O | OPRM1 | cell-free assay, radioligand |  |  | pKi | 5.46 |
| CCCCN1CCC(COC(=O)c2ccc(N)c(OCF)c2)CC1 | OPRM1 | cell-free assay, radioligand |  |  | pKi | < 5.00 |
| C#Cc1ccc2c(=O)cc(-c3ccccc3)oc2c1 | CYP2A6 | enzyme activity, inhibitor |  | 6 min, pH 7.6 | pKi | < 4.60 |
| CCCN1CCN(c2ccc(-c3cncc(Cl)c3N3CCC4(CCNC4=O)CC3)cc2)CC1 | Glycogen synthase kinase-3 alpha (GSK3A, Homo sapiens, UniProt P49840) | cell-free assay |  | lysate | pKd | 5.76 |
| C#Cc1cccc2oc(-c3ccccc3)cc(=O)c12 | CYP2A6 | enzyme activity, inhibitor |  | 6 min, pH 7.6 | pKi | < 4.60 |
| COc1cc2c(cc1OC)C(=O)N(CCCCN1C(=O)/C(=N\NC(=S)N(C)C)c3ccccc31)CC2 | ATP-dependent translocase ABCB1 (ABCB1, Homo sapiens, UniProt P08183) | transporter efflux, inhibitor, fluorescence | MDCK-MDR1 |  | pEC50 | 4.96 |
| C#Cc1ccc2oc(-c3ccccc3)cc(=O)c2c1 | CYP2A6 | enzyme activity, inhibitor |  | 6 min, pH 7.6 | pKi | < 4.60 |
| Nc1nc2c(ncn2[C@@H]2O[C@H](COP(=O)(O)OP(=O)(O)O)[C@@H](OP(=O)(O)OP(=O)(O)O)[C@H]2O)c(=O)[nH]1 | mpl (Escherichia coli, UniProt P37773) | binding, ITC |  |  | pKd | 3.12 |
| C#Cc1cccc(-c2cc(=O)c3ccccc3o2)c1 | CYP2A6 | enzyme activity, inhibitor |  | 6 min, pH 7.6 | pKi | < 4.60 |
| CN(C)CCN(Cc1ccccc1)Cc1c(F)cccc1Cl | Slc6a4 | ligand displacement, radioligand |  |  | pKi | 6.67 |
| CC(=O)N[C@H](C(=O)N1C[C@H](O)C[C@H]1C(=O)NCc1ccc(-c2scnc2C)cc1)C(C)(C)SCCCCCCNC(=O)C[C@@H]1N=C(c2ccc(Cl)cc2)c2c(sc(C)c2C)-n2c(C)nnc21 | Bromodomain-containing protein 4, BD2 (BRD4, Homo sapiens, UniProt O60885) | binding |  |  | pKd | 7.36 |
| Cc1cnc(-c2ccc(-c3ccc(NC(=O)Nc4c(F)cc(F)cc4F)cc3F)c3c2C(=O)NC3)[nH]1 | Tyrosine-protein kinase Yes (YES1, Homo sapiens, UniProt P07947) | binding, competition with immobilised ligand |  |  | pKd | 6.51 |
| CNC(=O)[C@@]12C[C@@H]1[C@@H](n1cnc3c(NC)nc(C#C[c-]4cccc4)nc31)[C@H](O)[C@@H]2O.[Fe+2].c1cc[cH-]c1 | Adenosine receptor A3 (Mus musculus, UniProt Q61618) | ligand displacement, radioligand |  | cell membranes | pKi | 8.26 |
| CN1CCN(Cc2cccc(Oc3ccccc3)c2)CC1 | Slc6a4 | ligand displacement, radioligand |  |  | pKi | < 4.70 |
| Cc1cc2c(NC(=O)c3cccc(C(=O)O)c3)cccc2nn1 | Bromodomain-containing protein 4, BD1 (BRD4, Homo sapiens, UniProt O60885) | binding, competition with immobilised ligand |  |  | pKd | 4.39 |
| Cc1cc(N)nc(CCc2cccc([C@@H](N)Cc3cc(C)cc(N)n3)c2)c1 | Nitric oxide synthase 1 (Nos1, Rattus norvegicus, UniProt P29476) | enzyme activity, inhibitor |  |  | pKi | ~7.00 |
